Screening data from PubChem.
This is a sample that favours compounds with a hit; in the whole collection about 2.2% have one here.
C8 TRAIL sens: viability loss with TRAIL in NB7+C8 cells, primary screen, TRAIL sensitizer project, cell-based, ATPlite luminescence | inhibition (viability loss, TRAIL sensitization), % at 10 µM | AID 624354, 2012 | 360,000 tested, 1% active;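 active means compounds causing at least 50% loss of cell viability in the single-dose screen, relative to plate controls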
NF-kB expr up: activators of NF-kB expression in neurons, primary screen, cell-based, HTS; human neuronal cells, NF-kB reporter expression; active compounds read high; fold change at 12.5 µM; 190,000 tested, 1.6% active; in the data active means fold change above about 3.3
FLuc act counter: FLuc activators, initial screening, artefact control for FLuc-dependent activation tests, biochemical, ATPlite luminescence; Luciferin 4-monooxygenase (Photinus pyralis), P08659; ATPlite luciferase biochemical, 10 min; 0 = ATP-free wells, 1 = DMSO control; activation factor at 10 µM; 200,000 tested, under 10 active;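 active means luciferase activation factor, scaled between plate controls, of at least 2 with compound at 10 µM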
Target sequence (P08659 whole entry, looked up): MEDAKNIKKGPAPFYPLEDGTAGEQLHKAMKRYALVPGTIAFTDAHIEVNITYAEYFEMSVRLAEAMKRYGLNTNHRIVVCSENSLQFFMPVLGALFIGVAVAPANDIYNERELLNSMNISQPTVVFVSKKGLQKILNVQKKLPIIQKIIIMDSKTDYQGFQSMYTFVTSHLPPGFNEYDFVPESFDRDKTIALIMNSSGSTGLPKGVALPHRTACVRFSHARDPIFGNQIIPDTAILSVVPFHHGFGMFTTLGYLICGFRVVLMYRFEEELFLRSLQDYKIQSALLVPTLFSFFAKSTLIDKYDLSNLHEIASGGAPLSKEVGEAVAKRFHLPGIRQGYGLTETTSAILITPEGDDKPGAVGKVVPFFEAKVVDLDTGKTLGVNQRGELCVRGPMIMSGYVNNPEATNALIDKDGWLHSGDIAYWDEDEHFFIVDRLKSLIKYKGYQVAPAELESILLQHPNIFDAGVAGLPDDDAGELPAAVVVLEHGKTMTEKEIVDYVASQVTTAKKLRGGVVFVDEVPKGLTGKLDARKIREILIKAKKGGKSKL
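Assay system: Luciferase/luciferin detection reagent, cell-free biochemical luciferase assay / Also added: ATP substrate / Schedule: 10 min at ambient temperature / Measured by: luminescence measurement of luciferase light output / Benchmarks: low control with PBS replacing ATP, high control enzyme plus ATP without compound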
PPC-1+TRAIL kill: compounds killing PPC-1 cancer cells with TRAIL present, primary screen, TRAIL potentiator project, ATPLite luminescence, uHTS. PPC-1 cells + TRAIL, ATPLite viability luminescence. cell killing (% activity), % at 4 µM or 5 µM. 220,000 tested, 0.41% active. AID 1443, 2008;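 active means cell killing above 50% in the first pass at 4 µM, then a duplicate retest at 5 µM averaging 50% or more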;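 further: plate controls were cells with TRAIL plus DMSO for no effect and medium-only wells lacking cells for full effect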
APP 5'UTR act: activators of APP 5'UTR luciferase reporter, primary screen, SH-SY5Y cells. 190,000 tested, 1% active. SH-SY5Y APP 5'UTR luciferase reporter, luminescence; zero percent = DMSO vehicle wells. activation, % at 2 µM;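 active means activation above a set limit, based on mean plus 3 SD of controls, cut at about 140% in these data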
FLuc inh counter: firefly luciferase enzyme inhibitors, primary screen, artefact control for luciferase-based inhibitor screens, biochemical, luminescence, ATPLite. Luciferin 4-monooxygenase (Photinus pyralis), P08659. 10 min. inhibition, % at 10 µM. 200,000 tested, 1.5% active. AID 1006, 2008;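 active means inhibition above about 50% when tested at 10 µM, limit read from the data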
Numbers without * were called inactive; . = not tested or not shown.

SMILES	C8 TRAIL sens	NF-kB expr up	FLuc act counter	PPC-1+TRAIL kill	APP 5'UTR act	FLuc inh counter
CN(CC(=O)Nc1ccc(Cl)c(Cl)c1)C1CCCCC1	4.9	.	.	.	.	.
Nc1ncnc2c(C3OC(CO)C(O)C3O)c[nH]c12 (stereo unspecified)	87.7*	.	.	.	.	.
COc1ccc(NC(=O)C2CCCO2)cc1 (stereo unspecified)	12.6	1.18	1	27.7	5.2	-1.1
COc1cccc(/C=N/Nc2nc3ccccc3n3cnnc23)c1O	54.0*	0.49	0.6	34.2	-42.6	37.3
Oc1ccc(C=NNc2ccccn2)c(O)c1	39.2	.	.	.	.	.
Cc1ccc(Nc2nc3ccccc3[nH]2)nc1	12.3	5.38*	0.8	10.1	100.3	18.0
CC(=O)Nc1ccc2c(c1)OCCOCCOc1cc(NC(C)=O)ccc1OCCOCCOCCO2	.	1.15	1	-2.2	1.9	1.5
CCOC(=O)c1c(C)[nH]c(C(=O)CSc2ccccc2)c1C	32.6	3.64*	0.7	22.7	160.3*	33.9
CN(C)c1ccc(NC(=O)CCCc2ccccc2)cc1	3.8	5.41*	0.8	11.3	150.3*	18.6
O=C(Nc1ccc(Oc2ccccc2)cc1)C1CC1	-10.8	1.07	1	0.9	25.5	-0.1
COC(=O)c1ccc(CCc2cc(O)c(Br)cc2O)cc1	48.9*	.	.	.	.	.
CCCCOc1ccc(C)cc1CN(CCO)CCO	4.0	1.21	1	-9.4	13.2	1.4
COc1ccc(Cl)cc1C(=O)NNC(=O)c1ccc(F)c(S(=O)(=O)N2CCOCC2)c1	-1.6	.	.	.	.	.
COc1cc(/C=N/N(C)c2ccccc2)ccc1O	11.1	10.4*	0.6	-4.2	179.2*	37.0
CN(CC(=O)Nc1ccccc1C(=O)NC1CC1)Cc1cccs1	5.1	.	.	.	.	.
Cn1cccc1C(=O)NC(=O)COC(=O)c1ccc(S(C)(=O)=O)c([N+](=O)[O-])c1	8.4	.	.	.	.	.
Cc1cc2nc(-c3ccc(SCC(=O)Nc4ccc(S(=O)(=O)NC5CC5)cc4)nc3)[nH]c2cc1C	83.9*	5.93*	0.1	51.6*	131.5	86.3*
CCOc1cc(C=NNC(=O)N(c2ccccc2)c2ccccc2)ccc1O	62.6*	.	.	.	.	.
CCCCN1C(C)=CC(=C2C(=O)c3ccccc3C2=O)C=C1C	66.2*	3.17	0.2	30.6	180.5*	77.3*
O=C(C1CCC(=O)N(C2CCCC2)C1)N1CCC(Oc2ccccc2Cl)CC1 (stereo unspecified)	8.0	.	.	.	.	.
C#CCOCCOCCOCCNc1nc(N2CCN(C(=O)CCCCCCCCCCNC(=O)Cn3cc(C[C@@H](C)O)nn3)CC2)nc(N2CCN(C(=O)CCCCCCCCCCNC(=O)[C@H](CCCCN)n3cc(C[C@@H](C)CC)nn3)CC2)n1	86.1*	.	.	.	.	.
COc1ccc(/C=N/NC(=O)C(=O)N2CCCCCC2)cc1O	-6.7	.	.	.	.	.
Cc1ccc(C(=O)c2sc3nc4c(cc3c2N)CCC4)cc1	25.9	1.17	1	14.7	191.6*	4.1
CCCCOc1ccc(-c2nc(-c3cccnc3)no2)cc1	16.6	5.2*	0.8	31.4	174.8*	22.3
C/C(=N\NC(=O)c1ccncc1)c1cccc(NC(=O)c2ccc(C(C)(C)C)cc2)c1	79.8*	.	.	.	.	.
SMILES	C8 TRAIL sens	NF-kB expr up	FLuc act counter	PPC-1+TRAIL kill	APP 5'UTR act	FLuc inh counter
N/C(=N\OC(=O)c1ccc(Cl)cc1)c1cccnc1	91.0*	2.53	0.1	26.4	44.9	94.3*
COC(=O)C1CCN(C2CN(Cc3ccccc3)S(=O)(=O)C2)CC1 (stereo unspecified)	-0.3	.	.	.	.	.
CC1CCN(CCNC(=O)c2ccc3c(=O)n(Cc4ccc(Cl)cc4)c(=S)[nH]c3c2)CC1	69.1*	.	.	.	.	.
Cc1ccc(S(=O)(=O)Nc2ccccc2N=Cc2ccc([N+](=O)[O-])cc2[N+](=O)[O-])cc1	-12.1	.	.	.	.	.
CS(=O)(=O)c1sc(C#N)c2c1C(=O)CC(c1ccccc1)C2 (stereo unspecified)	73.5*	.	.	4.1	.	.
CN(C)c1ccc(C=Cc2cnccn2)cc1	79.8*	.	.	.	.	.
Cc1n[nH]c(=O)c2c(NC(=O)CSc3nc4ccccc4c(=O)n3CCCO)oc(C)c12	-14.0	.	.	.	.	.
C/C=C/COC(=O)C1=C(C)NC(=O)NC1c1ccc2c(c1)OCO2 (stereo unspecified)	3.4	.	.	.	.	.
Oc1ccc(/C=N/Nc2nccnc2Cl)c(O)c1	2.7	1.19	0.8	35.5	.	15.2
Cc1ccccc1/C(N)=N/OC(=O)c1cccs1	-10.9	1.89	0.3	22.5	9.8	68.8*
O=C1Nc2cc(C(=O)NCCN3CCCCCC3)ccc2S/C1=C/c1ccccc1F	52.3*	.	.	.	.	.
COc1ccc(C(=O)/C=C/c2ccccc2)c(OC)c1	25.8	3.06	0.6	16.4	52.4	38.6
Cc1cc(C(=O)Cn2ncc(Cl)c(Cl)c2=O)c(C)n1CC(F)(F)F	-3.1	0.96	1	13.5	-74.8	3.0
Oc1ccccc1-c1n[nH]c(-c2ccccc2O)n1	60.2*	.	.	.	.	.
N#CC1(c2ccccc2)CCCN1C(=O)c1ccc(Br)cc1 (stereo unspecified)	3.9	1.35	1	11.3	-10.9	-3.8
COc1ccc(-c2coc3c(C(=O)Nc4cccc(C(C)=O)c4)cccc23)c(C)c1	16.8	.	.	.	.	.
O=C(Nc1ccc(C#Cc2ccccc2)cc1)C1CC1	19.8	3.87*	1	-3.4	110.4	0.5
C=CCn1c(SCc2ccccc2)nc2scc(-c3ccc(C)o3)c2c1=O	-15.6	1.21	1	14.8	-2.0	-4.2
COc1ccc(Nc2nc3ccccc3n2C)cc1	-3.1	.	.	.	.	.
O=C(/C=C/c1ccc(S(=O)(=O)N2CCOCC2)cc1)NCc1ccc(Cl)cc1	12.7	0.84	1	9.6	8.8	-3.3
CCN1C(N(C)C)=NC[C@@H]1Cc1ccccc1	-1.1	.	.	.	.	.
O=C(Nc1ccc2[nH]ccc2c1)c1cccs1	62.6*	.	.	42.3	.	.
CCOC(=O)c1ccccc1NC(=O)COC(=O)CN1C(=O)C2CC=CCC2C1=O (stereo unspecified)	-14.0	.	.	.	.	.
CCCC1CC(=O)NC1(C(=O)OCC)C(=O)OCC (stereo unspecified)	-5.9	.	.	.	.	.
C=CCNC(=O)C1CC1(c1ccc(C)cc1)c1ccc(C)cc1 (stereo unspecified)	-4.7	.	.	.	.	.
Cc1ccc(S(=O)(=O)N2CCOCC2)cc1NC(=O)COC(=O)Cn1c(C)csc1=O	6.8	.	.	.	.	.
CCOC(=O)C1CCN(c2ncnc3c2oc2ccccc23)CC1	14.2	0.99	1	-8.9	21.2	-0.6
COc1ccc(C2=NN(C(C#N)c3ccc(OC)cc3)C(c3ccccc3)C2)cc1 (stereo unspecified)	-1.4	5.98*	1	35.4	108.7	-2.5
